Assay outcomes from PubChem BioAssay.
GSTO1 inh: GSTO1 inhibition, counter-screen for RBBP9 inhibitors. P78417. recombinant GSTO1, activity-based probe fluorescence polarization. inhibition, % at 5.96 µM. actives 1.1% (n = 300,000). AID 1974;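 active = inhibition above the campaign mean inhibition plus 3 SD, cut at about 35% in these data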
PAD4 FP inh: blocks human protein arginine deiminase 4; Q9UM07; recombinant PAD4, RCA probe fluorescence polarization; inhibition, % at 6.36 µM; actives 0.41% (n = 330,000);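 active = percent inhibition above a cutoff equal to the mean of all tested compounds plus 3 SD, cut at about 15% in these data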
RBBP9 inhibitor: blocks human serine hydrolase RBBP9; inhibition, % at 7.94 µM; actives 0.2% (n = 220,000); recombinant RBBP9, FP-Rh probe fluorescence polarization; AID 1515; O75884;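 active = inhibition above the campaign mean of all tested compounds plus 3 SD, cut at about 14% in these data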
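Assay system: recombinant human RBBP9; Reagent: Serine-hydrolase probe FP-Rh, 375 nM pre-mixing; Doses: 7.94 µM single dose, 0.794% DMSO; Incubation: 30 min then 45 min, 25 °C; Detection: fluorescence polarization (mP), excitation 525 nm, emission 598 nm; Evaluation: percent inhibition from mP, scaled between DMSO and no-protein wells.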
PRMT1 FP inh: blocks human protein arginine methyltransferase 1; recombinant PRMT1, activity-based probe fluorescence polarization; actives 1.3% (n = 370,000); inhibition, % at 2.79 µM; Q99873; AID 652257;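 active = inhibition above about 21% made by adding two undisclosed values, limit read from the data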
Target sequence (Q99873 whole entry, looked up): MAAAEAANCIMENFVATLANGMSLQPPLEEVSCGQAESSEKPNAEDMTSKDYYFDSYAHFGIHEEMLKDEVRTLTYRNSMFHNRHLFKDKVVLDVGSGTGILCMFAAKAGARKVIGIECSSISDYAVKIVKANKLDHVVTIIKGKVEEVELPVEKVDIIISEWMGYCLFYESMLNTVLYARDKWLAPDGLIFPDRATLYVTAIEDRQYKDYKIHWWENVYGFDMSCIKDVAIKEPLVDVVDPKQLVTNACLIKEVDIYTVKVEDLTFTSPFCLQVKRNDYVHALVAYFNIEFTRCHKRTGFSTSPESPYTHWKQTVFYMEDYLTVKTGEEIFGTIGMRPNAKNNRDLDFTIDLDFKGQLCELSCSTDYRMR
SIAE inh: blocks human sialic acid acetylesterase | SIAE FP-Rh probe binding, fluorescence polarization | Q9HAT2 | actives 0.69% (n = 370,000) | AID 1053197 | inhibition, % at 9.66 µM;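 active = inhibition above a cutoff: mean of compounds within the control limits plus 3 SD of those, cut at about 17% in these data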
GSTO1 confirm: GSTO1 (human) inhibition, confirmation. shares compounds with GSTO1 inh. recombinant GSTO1, probe fluorescence polarization. inhibition, % at 5.96 µM. actives 54% (n = 2,400);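 active = inhibition above the primary screen's cutoff, its mean inhibition plus 3 SD, cut at about 35% in these data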;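 note: loss of polarization as inhibitors block binding of rhodamine sulfonate ester activity probe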
GSTO1 recomb ABPP: blocks recombinant human glutathione S-transferase omega 1. shares compounds with GSTO1 inh. inhibition, % at 1 µM. recombinant GSTO1, gel ABPP SE-Rh probe fluorescence. actives 30% (n = 130). AID 463110;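 active = inhibition of the enzyme GSTO1 above about 75%, limit read from the data; inactive = inhibition below that limit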
Large screens that a line does not name were inactive (follow-up assays come after a bar, where shown). Hits are enriched below; roughly 2.7% of the tested compounds scored in any of these assays.

C=CCN1C=C2C(=O)C(C)(OC(=O)CCC(=O)OC)C(=O)C(Br)=C2C=C1c1ccc(OC)cc1 (centres undefined)	GSTO1 inh 61.2 (no result: RBBP9 inhibitor, PRMT1 FP inh, SIAE inh) | GSTO1 confirm 69.2
COc1ccccc1C(=O)NC(=S)Nc1ccccc1N1CCCC1	GSTO1 inh 40 (no result: RBBP9 inhibitor) | GSTO1 confirm inactive
Cc1ccc(S(=O)(=O)N(CC2CO2)c2ccccc2[N+](=O)[O-])cc1 (centres undefined)	GSTO1 inh 77.6 | GSTO1 confirm 92.8 | GSTO1 recomb ABPP inactive
CCOc1cc(C2C3=C(CCCC3=O)N(CCC(=O)O)C3=C2C(=O)CCC3)ccc1OS(=O)(=O)c1ccc(C)cc1	GSTO1 inh 77.7 | GSTO1 confirm 69.8
CC(=O)N1c2ccccc2Sc2ccccc21	none (no result: GSTO1 inh, PAD4 FP inh, RBBP9 inhibitor)
Cc1ccc(-c2cc(O)cc3sc(=O)oc23)cc1C	GSTO1 inh 53.4 | GSTO1 confirm inactive
O=C(CCl)c1ccc2c(c1)CCN2C(=O)C1CCCCC1	GSTO1 inh 41.7 | GSTO1 confirm 63.5
Cc1ccc(NC(=O)NNS(=O)(=O)c2ccc(Br)cc2)cc1	none
Cc1ccc2nc(NC(=O)c3ccccn3)sc2c1	none
Cc1cc(C(=O)CN2C(=O)c3ccccc3S2(=O)=O)c(C)n1CC1CCCO1 (centres undefined)	GSTO1 inh 73.1 | GSTO1 confirm inactive
CCc1[nH]nc2c1C(c1ccc(C)o1)C(C#N)=C(N)O2 (centres undefined)	none
Cc1nc(NC(=O)CCc2ccccc2)sc1C	none (no result: RBBP9 inhibitor)
COc1cc(OC)c(OC)cc1CCC(C)NCCC(c1ccccc1)c1ccccc1 (centres undefined)	none (no result: RBBP9 inhibitor)
Cc1ccc(N(CC2CO2)S(=O)(=O)c2ccccc2[N+](=O)[O-])cc1 (centres undefined)	GSTO1 inh 87.1 (no result: RBBP9 inhibitor) | GSTO1 confirm 96.7 | GSTO1 recomb ABPP inactive
COc1ccc(/C=N/NC(=S)NCCc2ccccc2)cc1	none (no result: RBBP9 inhibitor)
Cc1ccc(-n2nc(C)c3c2OC(N)=C(C#N)C3c2ccc(C)o2)cc1 (centres undefined)	GSTO1 inh 47.8 | GSTO1 confirm inactive
CCCCCCN1CCN(C2CN(Cc3cn(Cc4ccc(Cl)cc4)nn3)S(=O)(=O)C2)CC1 (centres undefined)	none (no result: GSTO1 inh, PAD4 FP inh, RBBP9 inhibitor)
COc1ccc(-c2oc(NC(=O)CCl)c(C#N)c2-c2ccc(OC)cc2)cc1	GSTO1 inh 76.0 | GSTO1 confirm 86.3
COc1cccc(-c2nc(CCl)cs2)c1OC	GSTO1 inh 60.9 | GSTO1 confirm 99.4 | GSTO1 recomb ABPP inactive
O=C(Nc1ccsc1C(=O)N1CCCC1)c1ccccc1	none
O=C(CCl)Nc1cccc2ncccc12	GSTO1 inh 68.9 | GSTO1 confirm 76.7
O=C(NNc1ccnc2cc(Cl)ccc12)C1CCCCC1	none
O=C1NN(c2ccccc2)C(=O)/C1=C/c1ccc(-c2ccc(C(=O)O)cc2)o1	none (no result: RBBP9 inhibitor)
O=C(Cc1cc(=O)[nH][nH]1)N/N=C/C(Cl)=C/c1ccccc1	GSTO1 inh 54 | GSTO1 confirm inactive
Cc1cc(C)cc(Oc2coc3cc(OC(=O)c4cccs4)ccc3c2=O)c1	none
O=[N+]([O-])c1cc2ccccc2c(O)c1O	none (no result: GSTO1 inh, PAD4 FP inh, RBBP9 inhibitor)
NC1=NC(=O)C(CC(=O)NCc2ccccc2)S1 (centres undefined)	none
CC(/C=C1\SC(=S)N(NS(=O)(=O)c2ccccc2)C1=O)=C\c1ccccc1	GSTO1 inh 40.2 | GSTO1 confirm inactive
COc1ccc(C2CC(=O)N3CN(c4ccccc4F)CSC3=C2C#N)cc1OC (centres undefined)	none
Cc1ccc(/C=C2\SC(=S)N(CCC(=O)NNC(=O)c3cccnc3)C2=O)cc1	GSTO1 inh 38.6 | GSTO1 confirm inactive
CC(C)(C)c1ccc(/C=N/NC(=S)Nc2cccnc2)cc1	none (no result: PRMT1 FP inh, SIAE inh)
Oc1ccc(Nc2nc(-c3ccc4ccccc4c3)cs2)cc1	none
CC(C)c1cc2c(c(O)c1O)[C@@]13CCCC(C)(C)C1CC2OC3=O (some centres undefined)	GSTO1 inh 41, PRMT1 FP inh 36, SIAE inh 20 (no result: RBBP9 inhibitor) | GSTO1 confirm inactive
O=[N+]([O-])c1ccc(O)c(C=Nc2cccc3ccccc23)c1	GSTO1 inh 52 (no result: RBBP9 inhibitor) | GSTO1 confirm inactive
O=C(CCN1C(=O)/C(=C\c2ccccc2F)SC1=S)N1CCCCC1	GSTO1 inh 47.0 (no result: RBBP9 inhibitor) | GSTO1 confirm inactive
CC(Sc1nc2sc3c(c2c(=O)n1-c1ccccc1)CCCC3)C(=O)O (centres undefined)	none
CCN(CC(=O)NCc1ccc(Cl)cc1)C(=O)CSCC(=O)Nc1cccc(C)c1	GSTO1 inh 44 (no result: RBBP9 inhibitor) | GSTO1 confirm inactive
